The source made the active and inactive calls.
Experiments:
Type in all cases: functional, organism-based
Bacillus subtilis = assay: Antibacterial activity against Bacillus subtilis at 1 mM by almar blue dye reduction assay
Procedure, shortened: (§1)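 Single-point primary screen at 1 mM using Alamar Blue dye reduction as the growth read-out.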

Escherichia coli = assay: Antibacterial activity against Escherichia coli at 1 mM by almar blue dye reduction assay; procedure, shortened: as §1
Staphylococcus aureus = assay: Antibacterial activity against Staphylococcus aureus at 1 mM by almar blue dye reduction assay; procedure, shortened: as §1
Pseudomonas aeruginosa = assay: Antibacterial activity against Pseudomonas aeruginosa at 1 mM by almar blue dye reduction assay; procedure, shortened: as §1
Candida albicans = assay: Antifungal activity against Candida albicans at 1 mM by almar blue dye reduction assay; procedure, shortened: as §1
Saccharomyces cerevisiae = assay: Antifungal activity against Saccharomyces cerevisiae at 1 mM by almar blue dye reduction assay; procedure, shortened: as §1
Bacillus anthracis = assay: Antibacterial activity against Bacillus anthracis at 1mM by almar blue dye reduction assay
Cryptococcus neoformans = assay: Antifungal activity against Cryptococcus neoformans at 1 mM by almar blue dye reduction assay; procedure, shortened: as §1
Bacillus cereus = assay: Antibacterial activity against Bacillus cereus at 1 mM by almar blue dye reduction assay; procedure, shortened: as §1

Measured: Activity

C[C@H](C[C@@H]1CC[C@H]([C@@H](C)C(=O)N2CCCC2)O1)n1cc(C#Cc2ccc(C(F)(F)F)cc2)nn1
inactive: all assays above

CCOC(=O)C#Cc1cn([C@H](C)CC2CCC([C@@H](C)C(=O)N(CC)CC)O2)nn1 (single isomer, unassigned)
inactive: all assays above

CC(C)CC#Cc1cn([C@H](C)C[C@@H]2CC[C@H]([C@@H](C)C(=O)N(C)Cc3ccccc3)O2)nn1
inactive: all assays above

C[C@H](C[C@@H]1CC[C@H]([C@@H](C)C(=O)N(C)Cc2ccccc2)O1)n1cc(C#CCN2CCOCC2)nn1
inactive: all assays above

C[C@H](C[C@@H]1CC[C@H]([C@@H](C)C(=O)N2CCN(CC3CCCO3)CC2)O1)n1cc(C#CCOc2ccc(C(F)(F)F)cc2)nn1 (some centres not stated)
inactive: all assays above

COc1cccc(OCC#Cc2cn([C@H](C)C[C@@H]3CC[C@H]([C@@H](C)C(=O)N4CCN(CC5CCCO5)CC4)O3)nn2)c1OC (some centres not stated)
inactive: all assays above

C[C@H](C[C@@H]1CC[C@H]([C@@H](C)C(=O)N2CCN(CC3CCCO3)CC2)O1)n1cc(C#CCN2CCC(c3ccccc3)CC2)nn1 (some centres not stated)
inactive: all assays above

Cc1cccc(NC(=O)NCC#Cc2cn([C@H](C)CC3CCC([C@@H](C)C(=O)N4CCN(CC5CCCO5)CC4)O3)nn2)c1 (single isomer, unassigned)
inactive: all assays above

CCN(CC)C(=O)[C@H](C)[C@H]1CC[C@@H](C[C@@H](C)n2cc(C#Cc3ccccc3[N+](=O)[O-])nn2)O1
inactive: all assays above

CC(C)CC#Cc1cn([C@H](C)C[C@@H]2CC[C@H]([C@@H](C)C(=O)NC(C)C)O2)nn1
inactive: all assays above

CCN(CC)C(=O)[C@H](C)[C@H]1CC[C@@H](C[C@@H](C)n2cc(C#CCOc3ccc(Br)cc3)nn2)O1
inactive: all assays above

CCCNC(=O)NCC#Cc1cn([C@H](C)CC2CCC([C@@H](C)C(=O)N3CCCC3)O2)nn1 (single isomer, unassigned)
inactive: all assays above

C[C@H](C[C@@H]1CC[C@H]([C@@H](C)C(=O)N2CCCC2)O1)n1cc(C#Cc2ccccn2)nn1
inactive: all assays above

CCN(CC)C(=O)[C@H](C)[C@H]1CC[C@@H](C[C@@H](C)n2cc(C#CCC(C)C)nn2)O1
inactive: all assays above

CCCNC(=O)NCC#Cc1cn([C@H](C)CC2CCC([C@@H](C)C(=O)NC(C)C)O2)nn1 (single isomer, unassigned)
inactive: all assays above

COCCNCC#Cc1cn([C@H](C)C[C@@H]2CC[C@H]([C@@H](C)C(=O)NC(C)C)O2)nn1
inactive: all assays above

Cc1cccc(NC(=O)OCC#Cc2cn([C@H](C)CC3CCC([C@@H](C)C(=O)N(C)Cc4ccccc4)O3)nn2)c1 (single isomer, unassigned)
inactive: all assays above

COc1ccc(C#Cc2cn([C@H](C)C[C@@H]3CC[C@H]([C@@H](C)C(=O)NC(C)C)O3)nn2)cc1
inactive: all assays above

From ChEMBL document CHEMBL1155099, “Natural products in parallel synthesis: triazole libraries of nonactic acid” (2008)
